In the library only some 3% were active in any assay of this set; here they are far more common.
DDE Tn7 FP inh: inhibitors of Tn7 peptide binding to fibrin DD(E), primary screen, biochemical, fluorescence polarization, human fibrin, Tn7 probe | FP displacement of FITC-Tn7 peptide from fibrin DD(E); 0% = median of compound wells per plate | inhibition, % at 8.3 µM | 0.13% of 370,000 active | Fibrinogen beta chain (Homo sapiens), P02675 | AID 720508, 2013;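 active = inhibition above the mean of compounds falling within the control limits plus 3 SD of them, cut at about 14% in these data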;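 note: 0% = plate median of compound wells and 100% = 10 µM Aha-Tn7 peptide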
Target sequence (P02675 whole entry, looked up): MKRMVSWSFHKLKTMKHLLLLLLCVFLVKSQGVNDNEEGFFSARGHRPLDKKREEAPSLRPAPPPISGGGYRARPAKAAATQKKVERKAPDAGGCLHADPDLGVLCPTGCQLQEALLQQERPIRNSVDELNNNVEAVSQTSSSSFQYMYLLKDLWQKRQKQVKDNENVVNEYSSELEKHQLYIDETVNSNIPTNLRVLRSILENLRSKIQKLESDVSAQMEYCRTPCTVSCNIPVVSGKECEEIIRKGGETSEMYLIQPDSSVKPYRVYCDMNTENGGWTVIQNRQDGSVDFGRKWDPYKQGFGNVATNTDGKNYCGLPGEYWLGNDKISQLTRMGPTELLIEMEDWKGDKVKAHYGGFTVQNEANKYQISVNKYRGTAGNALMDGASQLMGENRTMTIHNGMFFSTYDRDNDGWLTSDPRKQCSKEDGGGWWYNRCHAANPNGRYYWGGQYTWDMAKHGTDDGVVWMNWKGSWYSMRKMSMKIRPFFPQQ
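Assay system: Human fibrin DD(E) protein | Medium: Tris buffer with calcium and detergent, pH 7.8 | Reagent: 0.1 µM fluorescent Tn7 | Compound dosing: Single point at 8.3 µM | Times: 10 min preincubation, 3 h with tracer, room temperature | Detection: Fluorescence polarization of the labelled Tn7 tracer | Controls: Aha-Tn7 high control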
PLCg1 inh: PLC-gamma1 enzyme inhibitors, primary screen, biochemical, fluorescence, purified enzyme | AID 720700, 2013 | 1-phosphatidylinositol 4,5-bisphosphate phosphodiesterase gamma-1 (Homo sapiens), P19174 | 0.84% of 370,000 active | inhibition, % at 12.2 µM | fluorogenic substrate
KLK7 zymogen act: proKLK7 zymogen activators, primary screen, biochemical, fluorescence intensity. Kallikrein-7 (Homo sapiens), P49862. activation, % at 7 µM. purified proKLK7, EDANS-DABCYL substrate fluorescence; 100% is mature enzyme control, 0% vehicle. 0.9% of 370,000 active;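 active = activation above the mean of all tested compounds plus 3 SD, computed per campaign excluding outliers beyond control limits, cut at about 13% in these data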
CendR NRP1 mod: modulators of CendR peptide binding to NRP-1, primary screen, biochemical, fluorescence polarization, uHTS | Neuropilin-1 (Homo sapiens), O14786 | FAM-RPARPAR peptide binding to NRP-1 | inhibition, % at 25 µM | 0.85% of 360,000 active;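 active = inhibition or corrected inhibition above about 18%, plus a signal ratio from 0.5 to 1.5, limit read from the data, passing the limit was not always enough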
Tn6 DDE FP: inhibitors of Tn6 peptide binding to fibrin DD(E), primary screen, biochemical, fluorescence polarization, human fibrin, Tn6 probe; Fibrinogen beta chain (Homo sapiens), P02675; Fibrin DD(E) TRITC-Tn6 fluorescence polarization displacement; inhibition, % at 8.3 µM; 0.21% of 370,000 active; AID 720509, 2013;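 active = inhibition above a per-campaign cutoff: mean of compounds within control limits plus 3 SD, cut at about 15% in these data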;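 note: 0% = median of all compound wells on the plate and 100% = blocking peptide control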
PLCb3 inh: human PLC-beta3 inhibitors, primary screen, biochemical, fluorescence; 1-phosphatidylinositol 4,5-bisphosphate phosphodiesterase beta-3 (Homo sapiens), Q01970; Purified PLC-beta3, fluorogenic substrate; inhibition, % at 12.2 µM; 0.18% of 370,000 active; AID 720704, 2013; in the data active = inhibition above about 11%;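 note: 0% = median of compound wells on plate and 100% = full blocker control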
PLCgamma1 ctr: PLC-gamma1 enzyme inhibitors, counter-screen for PLC-beta3 inhibitor project, biochemical, fluorescence; 3.1% of 3,300 active; purified PLC-gamma1, fluorogenic substrate; shares compounds with PLCg1 inh; AID 743258, 2014; inhibition, % at 12.3 µM
PLCb3 confirm: PLC-beta3 inhibitor confirmation, biochemical, fluorescence, purified enzyme; shares compounds with PLCg1 inh; fluorogenic substrate fluorescence; inhibition, % at 12.3 µM; 1% of 3,300 active; AID 743261, 2014; in the data active = inhibition above about 11%
The depositor's hits bear a star; · = no result given. Cut-off read from the data, not from the text of the source, unless noted: active = inhibition above about 9.5%; inactive = the rest.

SMILES | DDE Tn7 FP inh | PLCg1 inh | KLK7 zymogen act | CendR NRP1 mod | Tn6 DDE FP | PLCb3 inh | PLCgamma1 ctr | PLCb3 confirm
COc1ccc(N2C(=O)C3C(C2=O)C3(c2ccccc2)c2ccccc2)cc1 (configuration not stated) | -3 | 12* | 1 | 9 | 2 | -1 | -3 | -5
Cn1nnnc1SCCNC/C=C/c1ccccc1 | 4 | 8 | -1 | -4 | 1 | 13* | -5 | 0
Cc1nn(-c2ccccc2)c(C)c1C(=O)OCC(=O)N(C)C1CCS(=O)(=O)C1 (configuration not stated) | 2 | 1 | 0 | 10 | -6 | -7 | · | ·
O=c1[nH]c2cc3c(cc2cc1CN(Cc1nnnn1CC1CCCO1)C1CCCC1)OCO3 (configuration not stated) | 4 | -25 | 1 | 7 | 3 | -32 | · | ·
C[C@H]1[C@@H](OC(=O)Nc2cc(Cl)ccc2Cl)CC[C@@]23CCCN2C(=O)CCC[C@@H]13 | -11 | 2 | · | · | 2 | 3 | · | ·
Cc1ccc(/C=N/N2CCN(Cc3ccc(C)cc3)CC2)cc1 | -5 | -1 | 1 | 5 | 1 | -3 | · | ·
COc1ccc(-c2cc3ccc(OCC(N)=O)cc3oc2=O)cc1OC | -4 | -328 | 1 | 7 | 8 | -478 | · | ·
COc1ccc(-c2noc3c2-c2nc(C(C)C)sc2CC3)cc1 | -6 | 11* | 0 | 15 | -11 | 1 | -6 | -4
COc1ccc(NC(=O)c2cc3c(C)nn(-c4ccccc4)c3s2)cc1 | 1 | -16 | -7 | · | -14 | -24 | · | ·
COC(=O)[C@H](C(C)C)N1Cc2nnn(Cc3ccccc3)c2-c2cc(F)ccc2S1(=O)=O | 5 | 1 | 0 | · | -5 | 1 | · | ·
CCCC1(CCC)NC(=O)N(CC(=O)Nc2ccc(Cl)c(S(=O)(=O)N3CCOCC3)c2)C1=O | 3 | 11* | 0 | 5 | -11 | 4 | 3 | 0
Cc1ccc(S(=O)(=O)N2CCOCC2)cc1NC(=O)c1cc2ccccc2oc1=O | -6 | 10* | 0 | 4 | 6 | -3 | -4 | 1
N#Cc1ccc(S(=O)(=O)N2CCN(CC(=O)Nc3ccccc3C(=O)NC3CC3)CC2)cc1 | -1 | 9.7* | 0 | -2 | 0 | 2 | 7 | 3
CC(=O)OC1CCC2(C)C(=CCC3C2CCC2(C)C3CC3OC4(CCC(C)CN4)C(C)C32)C1 (configuration not stated) | 4 | 11* | 0 | 4 | 1 | 8 | -2 | -1
Cc1ccc(N2CC(C(=O)OCC(=O)NNC(=O)c3ccccc3)CC2=O)cc1 (configuration not stated) | 5 | 11* | 0 | -2 | 1 | -4 | 3 | 3
CCOc1ccc(NC(=O)CCn2nc(C)c(S(=O)(=O)N3CCCCC3)c2C)cc1 | 4 | -1 | 0 | 10 | 3 | -4 | · | ·
Cc1c(C(=O)N/N=C/c2cccs2)nnn1-c1nonc1N | -2 | 12* | 0 | -1 | -2 | 2 | -1 | 5
CC(=O)Nc1ccc(OC(=O)c2ccc(Cl)cc2)cc1 | -8 | 4 | 0 | -7 | 5 | 11* | -9 | -4
CNC(=O)C1Cc2c(-c3cccc(F)c3)ccnc2O1 (configuration not stated) | 3 | 16* | 0 | -8 | 1 | 4 | -4 | 1
CN1CCC(NCCC(c2ccc(F)cc2)c2ccc(Cl)cc2)CC1 (configuration not stated) | -4 | 10* | 1 | -2 | 3 | 4 | -5 | 1
CCN(CC(=O)Nc1ccc2c(c1)OCCO2)C(=O)COc1cc(C)ccc1Cl | 0 | 12* | 0 | -3 | -2 | 5 | -8 | -2
Nc1cc(N)c2c(c1)C(=O)c1ccccc1-2 | -1 | 9.8* | 0 | 7 | -10 | 7 | -3 | 3
C=C(C)/C=C1/C(Cc2ccccc2)N(CC2CC2)C(=N)N1C(=O)OCc1ccccc1 (configuration not stated) | -3 | -123 | 0 | · | -3 | -131 | · | ·
CC(C)(C)c1ccc(-c2nnc3n2N=C(c2ccc(Cl)cc2)CS3)cc1 | -5 | 0 | 0 | · | 1 | -1 | · | ·
Cc1ccc(N(C(=O)CCC(=O)Nc2cc(C)on2)C(C(=O)NC2CCCC2)c2ccncc2)cc1 (configuration not stated) | -2 | 10* | 0 | -16 | -1 | 4 | 6 | 4
SMILES | DDE Tn7 FP inh | PLCg1 inh | KLK7 zymogen act | CendR NRP1 mod | Tn6 DDE FP | PLCb3 inh | PLCgamma1 ctr | PLCb3 confirm
C#CCN(C[C@@H]1[C@@H](OC(=O)NC2CCCC2)[C@@H](OC(=O)NC2CCCC2)CN(C(=O)OC(C)C)N1C(=O)OC(C)C)S(=O)(=O)c1ccc(C)cc1 | -3 | 11* | -1 | -3 | -3 | 0 | -6 | -7
COc1ccccc1C(=O)Nc1ccc(C)cc1C(=O)c1ccccc1 | -3 | 9.7* | 0 | 4 | 0 | 4 | 0 | -1
CCN1CCN(c2nc(-c3ccccc3)nc3ccccc23)CC1 | -4 | -2 | 0 | -12 | -1 | -2 | · | ·
CCOC(=O)[C@@]12CCCC3=C1N(CCC3)C(=O)[C@H]2CC(=O)NCC1CCCCC1 | 9 | 1 | 0 | · | -2 | -5 | · | ·
O=C(CCc1ccncc1)N1CCCC(Nc2ccc(F)cc2)C1 (configuration not stated) | -2 | -4 | -1 | -2 | 7 | -3 | · | ·
CCn1c(Cc2cccs2)nnc1SCC(=O)Nc1ccc(Cl)cc1C | 5 | -3 | 0 | · | 5 | 2 | · | ·
CC(c1nccs1)N(C)C(=O)CCc1nnc(CCc2ccccc2)o1 (configuration not stated) | -4 | 12* | 0 | -1 | 3 | 3 | 2 | -2
Cc1ccc(-n2c(SCc3cccc(F)c3)nc3sc4c(c3c2=O)CCCC4)cc1 | -7 | 3 | 0 | · | 13 | 4 | · | ·
O=C(c1ccccc1)c1ccc2nc(-c3ccc(NC(=O)c4ccccc4Br)cc3)[nH]c2c1 | -4 | -107 | -15 | 5 | -1 | -144 | · | ·
COC(=O)[C@H](Cc1ccccc1)N1C[C@@H](N2CCC[C@H]2C)CS1(=O)=O | 7 | 0 | 0 | · | 5 | 1 | · | ·
Cc1cc[n+](-c2[nH]c(=O)sc2/C=N/N=C(\[O-])c2ccncc2)cc1 | -7 | 11* | 0 | 14 | -11 | 3 | 2 | 7
Cc1cc(C(=O)NCC2CCCCC2)ccc1[N+](=O)[O-] | -7 | 11* | 0 | -1 | -2 | 1 | -6 | -1
C=CCN(C(=O)CNC(=O)c1cccs1)C(C(=O)NC1CCCCC1)c1cccnc1 (configuration not stated) | -2 | 9.7* | -1 | 2 | 0 | 8 | 8 | 5

From PubChem BioAssay
